Source: publication PMC5916823 (Molecular cell, 2018)

Legend:
[1] = ref Kotschy et al., 2016; cited from earlier work
surface groove of MCL-1 = details: ref Kotschy et al., 2016; cited from earlier work
SEC = target: the molecule itself; assay: SEC
PUMA = assay type: binding, mouse; details: Mcl-1-deleted murine livers reconstituted by scAAV; MS in duplicate
Procedure, shortened: (§1)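 Mcl-1 floxed mice (6–8 weeks, mixed sex) received tail-vein scAAV-LP1-Cre (2×10^11 genome copies) plus GFP control or FLAG-MCL-1 (wild-type, OMM-only or Matrix-only isoform) vectors (5×10^10 copies). Two weeks later, liver mitochondria were isolated by differential centrifugation and a 70%/30% Percoll gradient. Anti-FLAG M2 IP was run in 0.5% NP40/Tris pH 7.5 for 90 min, with FLAG-peptide elution. Three livers were pooled per IP; MS was run in duplicate, Sequest, ~1% FDR.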

MCAD = assay type: binding, mouse; details: Mcl-1-deleted murine livers reconstituted by scAAV; MS in duplicate
Procedure, shortened: as §1

SCAD = assay type: binding, mouse; details: Mcl-1-deleted murine livers reconstituted by scAAV; MS in duplicate
Procedure, shortened: as §1

BIM = assay type: binding, mouse; details: Mcl-1-deleted murine livers reconstituted by scAAV; MS in duplicate
Procedure, shortened: as §1

For `Cc1c(-c2c(-c3ccc(F)o3)sc3ncnc(O[C@H](Cc4ccccc4OCc4ccnn4CC(F)(F)F)C(=O)O)c23)ccc(OCCN2CCN(C)CC2)c1Cl` [S63845], the “Toxicity in treated mice” value [1] is listed as “lack of overt toxicity, including cardiotoxicity” and the “Selectivity for MCL-1” value (surface groove of MCL-1) is listed as “selectively targets the surface groove of MCL-1”.

B1: recombinant human VLCAD (aa 40-655), His-tagged (enzyme, UniProt P49748-1 40-655, looked up)
chain: YAGGAAQLALDKSDSHPSDALTRKKPAKAESKSFAVGMFKGQLTTDQVFPYPSVLNEEQTQFLKELVEPVSRFFEEVNDPAKNDALEMVEETTWQGLKELGAFGLQVPSELGGVGLCNTQYARLVEIVGMHDLGVGITLGAHQSIGFKGILLFGTKAQKEKYLPKLASGETVAAFCLTEPSSGSDAASIRTSAVPSPCGKYYTLNGSKLWISNGGLADIFTVFAKTPVTDPATGAVKEKITAFVVERGFGGITHGPPEKKMGIKASNTAEVFFDGVRVPSENVLGEVGSGFKVAMHILNNGRFGMAAALAGTMRGIIAKAVDHATNRTQFGEKIHNFGLIQEKLARMVMLQYVTESMAYMVSANMDQGATDFQIEAAISKIFGSEAAWKVTDECIQIMGGMGFMKEPGVERVLRDLRIFRIFEGTNDILRLFVALQGCMDKGKELSGLGSALKNPFGNAGLLLGEAGKQLRRRAGLGSGLSLSGLVHPELSRSGELAVRALEQFATVVEAKLIKHKKGIVNEQFLLQRLADGAIDLYAMVVVLSRASRSLSEGHPTAQHEKMLCDTWCIEAAARIREGMAALQSDPWQQELYRNFKSISKALVERGGVVTSNPLGF
In the case of B1, the “stoichiometry N” value (SEC) is reported as 2.

B2: FLAG-MCL-1: full-length protein, reconstituted into Mcl-1−/− murine livers (protein, UniProt P97287 1-331, looked up)
chain: MFGLRRNAVIGLNLYCGGASLGAGGGSPAGARLVAEEAKARREGGGEAALLPGARVVARPPPVGAEDPDVTASAERRLHKSPGLLAVPPEEMAASAAAAIVSPEEELDGCEPEAIGKRPAVLPLLERVSEAAKSSGADGSLPSTPPPPEEEEDDLYRQSLEIISRYLREQATGSKDSKPLGEAGAAGRRALETLRRVGDGVQRNHETAFQGMLRKLDIKNEGDVKSFSRVMVHVFKDGVTNWGRIVTLISFGAFVAKHLKSVNQESFIEPLAETITDVLVRTKRDWLVKQRGWDGFVEFFHVQDLEGGIRNVLLAFAGVAGVGAGLAYLIR
modifications: full-length FLAG tag
In the case of B2, the “Interaction with PUMA (FLAG pull-down)” value (PUMA) is reported as “pulled down native VLCAD and established physiologic interactors of MCL-1, such as BIM and PUMA”, the “Interaction with MCAD (FLAG pull-down)” value (MCAD) is reported as “not MCAD or SCAD” and the “Interaction with SCAD (FLAG pull-down)” value (SCAD) is reported as “not MCAD or SCAD”. The “Interaction with BIM (FLAG pull-down)” value (BIM) was “pulled down native VLCAD and established physiologic interactors of MCL-1, such as BIM and PUMA”.

B3: FLAG-MCL-1^OMM: mutant MCL-1 construct with an internal FLAG tag that only generates the OMM isoform (protein)
chain: MFGLAANAVIGLNLYCGGASLGAGGGSPAGARLVAEEAKARREGGGEAALLPGARVVARPPPVGAEDPDVTASAERRLHKSPGLLAVPPEEMAASAAAAIVSPEEELDGCEPEAIGKRPAVLPLLERVSEAAKSSGADGSLPSTPPPPEEEEDDLYRQSLEIISRYLREQATGSKDSKPLGEAGAAGRRALETLRRVGDGVQRNHETAFQGMLRKLDIKNEGDVKSFSRVMVHVFKDGVTNWGRIVTLISFGAFVAKHLKSVNQESFIEPLAETITDVLVRTKRDWLVKQRGWDGFVEFFHVQDLEGGIRNVLLAFAGVAGVGAGLAYLIR
modifications: left off: FLAG, internal (at residue 134), kept
In the case of B3, the “Interaction with PUMA (FLAG pull-down)” value (PUMA) is reported as “BIM and PUMA were enriched” and the “Interaction with BIM (FLAG pull-down)” value (BIM) is reported as “BIM and PUMA were enriched”.
